Reference: ChEMBL document CHEMBL3259629, “Discovery and optimization of piperidyl-1,2,3-triazole ureas as potent, selective, and in vivo-active inhibitors of α/β-hydrolase domain containing 6 (ABHD6)” (J Med Chem, 2013)
Active and inactive are the calls of the source. The rule behind the calls is not given here.

Assays:
Mus musculus [1] = experiment: In vivo inhibition of DAGLbeta in C57Bl/6 mouse liver and bain at 0.1 to 1 mg/kg, ip after 4 hrs by FP-rhodamine-labelled gel-based competitive ABPP assay; format: functional, organism-based
How it was run: (§1)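 C57Bl/6 mice dosed i.p. at 0.1, 0.5 or 1 mg kg⁻¹ in 18:1:1 saline/ethanol/PEG40 (ethoxylated castor oil), 10 μL g⁻¹. Killed after 4 hr under isoflurane by cervical dislocation. Brain and liver membrane fractions (100,000 × g) labelled with FP-rhodamine or HT-01 (1 μM, 30 min, 37 °C), then SDS-PAGE and in-gel fluorescence scanning. Liver ABHD6 read from HT-01 gels.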

Mus musculus [2] = experiment: In vivo inhibition of PLA2G7 in C57Bl/6 mouse liver and bain at 0.1 to 1 mg/kg, ip after 4 hrs by FP-rhodamine-labelled gel-based competitive ABPP assay; format: functional, organism-based; how it was run: as §1
Mus musculus [3] = experiment: In vivo inhibition of ABHD6 in C57Bl/6 mouse brain at 0.1 to 1 mg/kg, ip after 4 hrs by HT-10-labelled gel-based competitive ABPP assay; format: functional, organism-based; how it was run: as §1
Mus musculus [4] = experiment: In vivo inhibition of DDH2 in C57Bl/6 mouse liver and bain at 0.1 to 1 mg/kg, ip after 4 hrs by FP-rhodamine-labelled gel-based competitive ABPP assay; format: functional, organism-based; how it was run: as §1
Mus musculus [5] = experiment: In vivo inhibition of ABHD6 in C57Bl/6 mouse brain at 1 mg/kg, ip after 4 hrs by HT-10-labelled gel-based competitive ABPP assay; format: functional, organism-based; design: dose 1 mg/kg; how it was run: as §1
Mus musculus [6] = experiment: In vivo inhibition of ABHD6 in C57Bl/6 mouse liver at 5 to 10 mg/kg, ip after 4 hrs by FP-rhodamine/HT-10-labelled gel-based competitive assay; format: functional, organism-based
How it was run: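 C57Bl/6 mice dosed i.p. at 1–40 mg kg⁻¹ in 18:1:1 saline/ethanol/PEG40, 10 μL g⁻¹, for 4 hr, then killed. Brain and liver membrane proteomes labelled with FP-rhodamine or HT-01 (1 μM, 30 min, 37 °C) and resolved by SDS-PAGE with in-gel fluorescence scanning.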

Mus musculus [7] = experiment: In vivo inhibition of ABHD6 in C57Bl/6 mouse brain at 20 mg/kg, ip after 4 hrs by FP-rhodamine/HT-10-labelled gel-based competitive assay; conditions: C57Bl/6, Brain
[8] = target: T1, Monoacylglycerol lipase ABHD6 (Mus musculus, UniProt Q8R2Y0); experiment: Inhibition of ABHD6 in FP-rhodamine-labelled mouse brain membrane preincubated for 30 mins followed by FP-rhodamine labelling measured after 30 mins by gel-based competitive ABPP assay
T1 sequence (Q8R2Y0 whole entry): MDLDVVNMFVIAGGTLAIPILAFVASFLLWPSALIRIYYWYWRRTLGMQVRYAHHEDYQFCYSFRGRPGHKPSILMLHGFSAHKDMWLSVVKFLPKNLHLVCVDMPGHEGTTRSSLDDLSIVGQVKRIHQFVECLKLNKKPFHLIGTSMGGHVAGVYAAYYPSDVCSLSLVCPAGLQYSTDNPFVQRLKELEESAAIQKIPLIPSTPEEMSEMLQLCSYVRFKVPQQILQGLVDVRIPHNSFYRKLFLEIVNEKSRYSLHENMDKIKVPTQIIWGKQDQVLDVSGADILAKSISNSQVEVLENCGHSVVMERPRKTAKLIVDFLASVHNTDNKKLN

Mus musculus [9] = experiment: In vivo inhibition of carboxylesterase-1 in C57Bl/6 mouse liver at 40 mg/kg, po after 4 hrs by FP-rhodamine-labelled gel-based competitive ABPP assay; format: functional, organism-based; design: dose 40 mg/kg
Mus musculus [10] = experiment: In vivo inhibition of ABHD6 in C57Bl/6 mouse liver at 10 to 40 mg/kg, po after 4 hrs by FP-rhodamine/HT-10-labelled gel-based competitive assay; format: functional, organism-based

In the case of `O=C(O)c1cccc(-c2ccc(-c3cn(C(=O)N4CCCCC4Cc4ccccc4)nn3)cc2)c1` (racemic), the inhibition (Mus musculus [1]) is reported as “inactive”, the inhibition (Mus musculus [2]) is reported as “inactive” and the inhibition (Mus musculus [3]) is reported as “inactive”. For the same compound, the inhibition (Mus musculus [4]) was “inactive”.
`O=C(N1CCCCC1c1ccccc1)n1cc(-c2ccc(-c3cccc(CO)c3)cc2)nn1` (racemic) was tested, and the inhibition (Mus musculus [5]) was “Active”.
In the case of `O=C(c1cccc(-c2ccc(-c3cn(C(=O)N4CCCCC4c4ccccc4)nn3)cc2)c1)N1CCCCC1` (racemic), the inhibition (Mus musculus [6]) is reported as “Active”, the inhibition in vivo at 20 mg/kg (Mus musculus [7]) is reported as > 70% and the IC50 [8] is reported as 1.3 nM. The inhibition (Mus musculus [9]) was “Active” and the inhibition (Mus musculus [10]) was “Active”.
